From ChEMBL document CHEMBL1123636 (J Med Chem, 1987)
Where a SMILES comes first, the peptide text is derived from it. Side-chain parts run from the residue outwards. The star is where a group is joined. Oxymorphamine(6α) = CN1CC[C@]23c4c5ccc(O)c4O[C@H]2[C@@H](N*)CC[C@@]3(O)[C@H]1C5

Key:
Mus musculus [1] = test: Analgesic potency (antinociceptive activity) (administered icv) at peak time of 20 min in male Swiss-Webster mice; format: functional
In short: (§1)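 Intracerebroventricular dosing in male Swiss-Webster mice. Antinociception scored by the acetic acid writhing test at the peak time of analgesia, 10 or 20 min after injection depending on compound.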

Mus musculus [2] = organism: Mus musculus; test: Opioid agonist potencies was determined by mouse vas deferens (MVD); format: functional
Mu-type opioid receptor [3] = biological target: T1, Mu-type opioid receptor (Cavia porcellus, UniProt P97266); test: Binding affinity of Opioid receptor mu 1 by the displacement of mu-selective [3H]DAGO from brain membrane preparations.
In short: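 Competitive displacement of the μ-selective radioligand [3H]DAGO from brain membrane preparations ([…]). Affinity taken from ligand displacement.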

Cavia porcellus [4] = organism: Cavia porcellus; test: Ke value for naloxone versus compound in the guinea pig ileum (GPI) in order to distinguish between mu- and delta-mediated effects; format: functional
In short: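 Electrically stimulated guinea pig ileum. Naloxone antagonism measured against each agonist and expressed as a Ke, used to tell μ- from δ- or κ-mediated effects.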

Cavia porcellus [5] = organism: Cavia porcellus; test: Opioid agonist potencies was determined by electrically stimulated guinea pig ileum (GPI); format: functional
Mus musculus [6] = test: Analgesic potency (antinociceptive activity) (administered icv) at peak time of 10 min in male Swiss-Webster mice; format: functional; in short: as §1
Mu-type opioid receptor [7] = biological target: T1, Mu-type opioid receptor; test: Binding affinity of Opioid receptor mu 1 mu 1 by the displacement of mu-selective [3H]DAGO from brain membrane preparations.

T1 sequence (P97266 whole entry): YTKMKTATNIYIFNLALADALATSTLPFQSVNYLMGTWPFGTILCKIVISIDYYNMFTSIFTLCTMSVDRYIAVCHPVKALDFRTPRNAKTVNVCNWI

Row | Molecule | ED50 (Mus musculus [1]) [nM] | IC50 (Mus musculus [2]) [nM] | Ki (Mu-type opioid receptor [3]) [nM] | Ke (Cavia porcellus [4]) [nM] | IC50 (Cavia porcellus [5]) [nM] | ED50 (Mus musculus [6]) [nM] | Ki (Mu-type opioid receptor [7]) [nM]
1 | CC(C)C[C@H](NC(=O)[C@H](Cc1ccccc1)NC(=O)CNC(=O)[C@H](CCC(=O)N[C@H]1CC[C@@]2(O)[C@H]3Cc4ccc(O)c5c4[C@@]2(CCN3C)[C@H]1O5)NC(=O)[C@@H](N)Cc1ccc(O)cc1)C(=O)O (H-YE(Oxymorphamine(6α))GFL-OH) | 0.7 | 26.9 | 19.1 | 1.02 | 7.5 |  | 
2 | CN1CC[C@]23c4c5ccc(O)c4O[C@H]2C(=O)CC[C@@]3(O)[C@H]1C5 [OXYMORPHONE] |  |  |  |  |  | 24 | 
3 | CC(C)C[C@H](NC(=O)[C@H](Cc1ccccc1)NC(=O)CNC(=O)[C@H](CCC(=O)NCC(=O)NCC(N)=O)NC(=O)[C@@H](N)Cc1ccc(O)cc1)C(=O)O (H-YE([Gly-Gly-NH2])GFL-OH) |  | 61.8 | 52.9 | 2.32 | 597 | 60 | 
4 | CC(=O)N[C@H]1CC[C@@]2(O)[C@H]3Cc4ccc(O)c5c4[C@@]2(CCN3C)[C@H]1O5 | 5.4 | 166 | 1.81 | 0.88 | 136 |  | 
5 | H-YQGFL-OH |  | 123 |  | 1.63 | 210 | 84 | 21.7
6 | CC(=O)NCC(=O)NCC(=O)N[C@H]1CC[C@@]2(O)[C@H]3Cc4ccc(O)c5c4[C@@]2(CCN3C)[C@H]1O5 | 3.1 | 78 | 5.48 | 1.55 | 82.3 |  | 
7 | CC(C)C[C@H](NC(=O)[C@H](Cc1ccccc1)NC(=O)CNC(=O)[C@H](CCC(=O)NCC(=O)NCC(=O)N[C@H]1CC[C@@]2(O)[C@H]3Cc4ccc(O)c5c4[C@@]2(CCN3C)[C@H]1O5)NC(=O)[C@@H](N)Cc1ccc(O)cc1)C(=O)O (H-YE([Gly-Gly-Oxymorphamine(6α)])GFL-OH) | 5 | 47.7 | 11.1 | 1.32 | 57.2 |  | 
8 | CC(C)C[C@H](NC(=O)[C@H](Cc1ccccc1)NC(=O)CNC(=O)CNC(=O)[C@@H](N)Cc1ccc(O)cc1)C(=O)O [ENKEPHALIN] |  |  |  | 1.53 |  |  | 
